According to ChEMBL document CHEMBL3596119, “Synthesis and biological characterization of a promising F-18 PET tracer for vesicular acetylcholine transporter” (Bioorg Med Chem, 2015):

Key:
Lung = assay: Biodistribution in Sprague-Dawley rat lung at 2.2 MBq/120 uL, iv after 60 mins by gamma counting; assay type: ADME, organism-based; settings: in vivo, 1 h
How it was run: (§1)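 Adult male SD rats, isoflurane (2-3%)/oxygen anesthesia, tail-vein injection of ~2.2 MBq/120 μL tracer in 10% ethanol in saline; euthanized under anesthesia at the stated time (n = 4 per time point). Brain dissected into regions, remainder kept for total brain; organs, blood, bone collected and weighed, gamma-counted against a standard dilution of injectate; %ID/g calculated.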

Muscle tissue = assay: Biodistribution in Sprague-Dawley rat muscle at 2.2 MBq/120 uL, iv after 120 mins by gamma counting; assay type: ADME, organism-based; settings: in vivo, 2 h; how it was run: as §1
Pancreas = assay: Biodistribution in Sprague-Dawley rat pancreas at 2.2 MBq/120 uL, iv after 120 mins by gamma counting; assay type: ADME, organism-based; settings: in vivo, 2 h; how it was run: as §1
Kidney [1] = assay: Biodistribution in Sprague-Dawley rat kidney at 2.2 MBq/120 uL, iv after 120 mins by gamma counting; assay type: ADME, organism-based; settings: in vivo, 2 h; how it was run: as §1
Liver = assay: Biodistribution in Sprague-Dawley rat liver at 2.2 MBq/120 uL, iv after 120 mins by gamma counting; assay type: ADME, organism-based; settings: in vivo, 2 h; how it was run: as §1
Cerebellum = assay: Biodistribution in Sprague-Dawley rat cerebellum at 2.2 MBq/120 uL, iv after 5 mins by gamma counting; assay type: ADME, organism-based; settings: in vivo; how it was run: as §1
Rattus norvegicus [2] = assay: Biodistribution in Sprague-Dawley rat brain stem at 2.2 MBq/120 uL, iv after 5 mins by gamma counting; assay type: ADME, organism-based; settings: in vivo; how it was run: as §1
Cortex = assay: Biodistribution in Sprague-Dawley rat cortex at 2.2 MBq/120 uL, iv after 5 mins by gamma counting; assay type: ADME, organism-based; settings: in vivo; how it was run: as §1
Hippocampus = assay: Biodistribution in Sprague-Dawley rat hippocampus at 2.2 MBq/120 uL, iv after 5 mins by gamma counting; assay type: ADME, organism-based; settings: in vivo; how it was run: as §1
[3] = Drug uptake in cynomolgus monkey striatum at 296 to 410 MBq administered via venous catheter after 120 mins by microPET imaging in presence of 0.25 mg/kg (-)-vesamicol; assay type: ADME, organism-based, Macaca fascicularis; settings: in vivo, 2 h
How it was run: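 Blocking scan: (-)-vesamicol 0.25 mg/kg was given through the venous catheter 5 min before the tracer (296–410 MBq). The monkey was under isoflurane anesthesia. A 2 h dynamic microPET scan followed, and striatal and cerebellar time-activity curves were generated.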

Plasma = assay: Metabolic stability in monkey plasma assessed as radioactivity at 15 to 106 MBq after 5 to 60 mins by HPLC analysis; assay type: ADME, cell-free, Macaca mulatta; settings: rhesus monkey
Striatum = assay: Ex-vivo drug uptake in Sprague-Dawley rat striatum at 63 MBq, iv after 60 mins by autoradiography; assay type: ADME, organism-based; settings: 1 h
How it was run: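 One adult male SD rat received ~63.0 MBq by tail vein under anesthesia and was killed at 60 min. The brain was snap-frozen and cut into 100 μm horizontal sections. Sections were exposed to film for 12 h at -80 °C. Striatum-to-cerebellum ratio was quantified over 30 slices.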

Bone = assay: Biodistribution in Sprague-Dawley rat bone at 2.2 MBq/120 uL, iv after 5 mins by gamma counting; assay type: ADME, organism-based, Bone element; settings: in vivo; how it was run: as §1
Rattus norvegicus [4] = assay: Biodistribution in Sprague-Dawley rat total brain at 2.2 MBq/120 uL, iv after 5 mins by gamma counting; assay type: ADME, organism-based; settings: in vivo
How it was run: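 Injected by tail vein in 10% ethanol in saline into adult male SD rats under 2-3% isoflurane/oxygen anesthesia. Rats were killed under anesthesia, n = 4 per time point. Total brain and other tissues were weighed and gamma-counted against a standard dilution of the injectate. Values are %ID/g.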

Rattus norvegicus [5] = assay: Biodistribution in Sprague-Dawley rat fat at 2.2 MBq/120 uL, iv after 30 mins by gamma counting; assay type: ADME, organism-based, Adipose tissue; settings: in vivo, 0.5 h; how it was run: as §1
Spleen = assay: Biodistribution in Sprague-Dawley rat spleen at 2.2 MBq/120 uL, iv after 30 mins by gamma counting; assay type: ADME, organism-based; settings: in vivo, 0.5 h; how it was run: as §1
Kidney [6] = assay: Biodistribution in Sprague-Dawley rat kidney at 2.2 MBq/120 uL, iv after 30 mins by gamma counting; assay type: ADME, organism-based; settings: in vivo, 0.5 h; how it was run: as §1

Drug uptake (Lung): 0.738 % ID/g | Drug uptake (Muscle tissue): 0.235 % ID/g | Drug uptake (Pancreas): 0.819 % ID/g | Drug uptake (Kidney [1]): 0.489 % ID/g | Drug uptake (Liver): 0.382 % ID/g | Drug uptake (Cerebellum): 0.593 % ID/g | Drug uptake (Rattus norvegicus [2]): 0.683 % ID/g | Drug uptake (Cortex): 0.777 % ID/g | Drug uptake (Hippocampus): 0.645 % ID/g | Drug uptake [3]: Not Active | Stability (Plasma): 76% | Drug uptake (Striatum): Active | Drug uptake (Bone): 0.426 % ID/g | Drug uptake (Rattus norvegicus [4]): 0.684 % ID/g | Drug uptake (Rattus norvegicus [5]): 0.324 % ID/g | Drug uptake (Spleen): 0.685 % ID/g | Drug uptake (Kidney [6]): 0.883 % ID/g
Structure (SMILES): O=C(c1ccc(F)cc1)C1CCN(C2Cc3c(cccc3OCC[18F])CC2O)CC1 (single isomer, unassigned; (-))
